Measurements taken from ChEMBL document CHEMBL4513216, “Probing the Open Global Health Chemical Diversity Library for Multistage-Active Starting Points for Next-Generation Antimalarials” (ACS Infect Dis, 2020).

experiment: Toxicity liver stage against HepG2, at 10uM; format: cell-based; parameters: test concentration 10 uM, cell line HepG2-A16-CD81EGFP; conditions: human, HepG2-A16-CD81EGFP cells; read-out: INHIBITION
Procedure, shortened: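 Uninfected HepG2-A16-CD81EGFP cells, 3 × 10^3 per well, 1536-well, plated on prespotted compound at 10 μM final, parasite-free screening media added to match infected plates; puromycin 10 μM positive, DMSO 0.5% negative; run in parallel with 48 h PbLuc assay at 37 °C, 5% CO2; viability by CellTiter-Glo luminescence, normalized to controls.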

Compound	cytotoxicity at 10 µM [%]
OC(CNCc1nnc2ccccn12)c1ccc2c(c1)OCCCO2 (stereo unspecified)	2.93
CC(=O)c1ccc(N2CCC3(CC2)CC(=O)N(C)C3)nc1	-1.66
Cc1cccc(N2CC[C@H]3[C@H]2CCN3C(=O)c2cnn(C)c2)n1	1.24
COc1cccc(N2CCN(C(=O)COc3c(C)occc3=O)CC2)c1	-1.29
Cc1cccnc1NC(=O)C1CCCN(c2cccc(C(F)(F)F)n2)C1 (stereo unspecified)	4.95
COc1c(C)cnc(CN(C)C(=O)c2ccccn2)c1C	0.22
CC(C)c1n[nH]c(C2CN(C(=O)c3cc(Cl)c[nH]3)CCO2)n1 (stereo unspecified)	-5.64
Cc1noc(C)c1CSc1nc(=O)ccn1C(C)C	5.95
Cc1cc(C)n(C2CCCN(C(=O)COCC(F)(F)F)C2)n1 (stereo unspecified)	-4.3
Cc1ccc(-c2noc(C(O)CC(C)C)n2)nn1 (stereo unspecified)	-7.72
COC(=O)c1ccoc1COC(=O)CCc1ccc(OC)c(OC)c1	5.27
O=C(COCc1ccccc1Cl)N1CCN(c2cnccn2)CC1	7.57
CNc1cc2c(nn1)CCN(C(=O)c1cc(F)cc(F)c1)C2	-5.97
CCc1nc(C)c([C@H]2CN(C)C[C@@H]2C(=O)Nc2ccc(OC)nc2)[nH]1	-3.59
CC(C)C1=NOC(c2nc(Cc3ccccc3)no2)C1 (stereo unspecified)	-3.94
Cn1cc(CCNC(=O)CCc2ccc3c(c2)OCO3)cn1	-7.15
Cc1nc(CO[C@H]2CN(C(=O)c3cccn3C)[C@@H]3COC[C@H]23)cs1	-112
COc1ccccc1N1CCN(C(=O)CCn2nnnc2C)CC1(C)C	6.48
Cc1ncc(-c2ccnc(N3CCN(C)CC3)n2)c(-c2cccnc2)n1	4.36
CN(C)c1ncc(CN2CCOC(C(=O)Nc3ccccc3)C2)cn1 (stereo unspecified)	-3.14
O=C(C1COc2ccccc2C1)N(CCO)Cc1ccccc1 (stereo unspecified)	4.58
Cc1nc(CN2C(=O)CC[C@@H]3[C@H]2CCN3C(=O)NC2CC2)cs1	9.37
COc1ccc(Cc2nnc3n2N=C(C(C)(C)C)CS3)cc1	10.7

Compound	cytotoxicity at 10 µM [%]
Cc1noc(-c2cnc(NC(C)C)nc2-c2ccco2)c1C	-0.275
CC(Cn1cccn1)NC(=O)CCc1ccc(S(N)(=O)=O)cc1 (stereo unspecified)	-2.02
CN(C(=O)Cc1c[nH]c2ccccc12)C1CCN(c2ccccn2)CC1	9.36
COc1ccccc1C1CC(=O)Nc2c1c(=O)[nH]n2C(C)C (stereo unspecified)	-4.08
CN(CCCSc1ccccc1)C(=O)Cn1ncc(N(C)C)cc1=O	0.0227
O=C(c1ccncc1)N1Cc2ccccc2OC2(CCOCC2)C1	-1.03
CN1C(=N)NC(=O)/C1=C/c1ccc(-c2ccc(Br)cc2)o1	5.39
CC(CC(=O)NS(=O)(=O)c1ccc2c(c1)OCCO2)c1ccc(F)cc1 (stereo unspecified)	-31.6
COc1cccc(-c2n[nH]c3c2CN(C(=O)c2cc(C)n(C)n2)CC3)c1	-0.159
O=C(CCc1ccccc1)C1CCCN(C(=O)c2ncc(F)cc2F)C1 (stereo unspecified)	-17.4
CC(=O)N1CCc2c(nc(N(C)C)nc2NCCCn2ccnc2)C1	-7.28
Cc1c(Br)cccc1CSc1nnc(CO)n1C	-40.5
CN(C)c1ncccc1CNC(=O)N1CCN(C)c2ccccc2C1	4.72
Cc1cc(N2CCCC2(C)c2nc(C)cc(C(=O)N(C)C)n2)ncn1 (stereo unspecified)	-0.846
CCN(Cc1ccc(Cl)s1)S(=O)(=O)CC	-1.11
CNc1cc(C2CCCN2C(=O)c2ccc(=O)[nH]n2)ccn1 (stereo unspecified)	-5.04
c1coc(CN2CCC3(CC2)COC(COCC2CC2)C3)c1 (stereo unspecified)	-4.37
CN(Cc1nccn1CC(F)(F)F)C(=O)c1ccc(F)cc1F	3.3
CS(=O)(=O)NCCN1CCSCC1c1ccc(Cl)cc1 (stereo unspecified)	-3.7
Cc1cc(-c2cnc(NC3CCCC3)nc2-c2ccoc2C)on1	45.7
CN1C(=O)CCC12CCC(NC(=O)NCc1cccnc1)CC2 (stereo unspecified)	-99.8
C[C@@H]1CN(c2ccc(Cl)cn2)C[C@]1(C)O	4.38
C=C(C)COc1ccccc1NC(=O)N1CCCCC1CO (stereo unspecified)	-8.06

Compound	cytotoxicity at 10 µM [%]
O=C(CCc1ncc(-c2ccc(F)cc2)o1)NCCN1CCOCC1	10.6
c1csc(CN2CCC3(CCOCC3COCC3CC3)CC2)n1 (stereo unspecified)	5.02
CC(=O)N1CC[C@@]2(O)CCCC[C@H]2[C@@H]1c1ccccc1	2.41
CCn1cc(CNC(=O)CCn2ncc3c(Cl)cccc32)cn1	10.9
N#Cc1ccc(CNCC2(c3ccccc3)CCOCC2)cc1	8.78
CCc1cccc(N2CCC(NC(=O)C3CCCO3)CC2)c1 (stereo unspecified)	-14.3
c1nc2n(n1)CC(NCc1nc(-c3ccsc3)no1)CC2 (stereo unspecified)	-8.13
OCC1(O)CCN(c2ccnc3c(C(F)(F)F)cccc23)CC1	-14.8
CCOC(=O)N1CCCC2(CCCNC2)C1 (stereo unspecified)	2.11
CC1(C)CN(C(=O)c2cnc(-c3ccccn3)nc2)CC[C@]1(C)O	-2.52
c1ccc2c(c1)CCN(c1nc(N3CCOCC3)c3nn[nH]c3n1)C2	11.6
Cc1nc(C(=O)NC2CCN(CCOc3ccc(Br)cc3)CC2)cs1	13
Cc1cc2n(n1)CC(CNCc1ccccc1Cn1cccn1)CN2 (stereo unspecified)	-13.3
CN(C)C(=O)CN1C(=O)CCC12CCN(Cc1ccsc1)CC2	-3.13
COC(=O)c1cccc(CN(C)C(C)c2ccccn2)c1 (stereo unspecified)	5.85
Cc1nc([C@H]2C[C@@H]3CCN(Cc4ccc5c(c4)OCO5)C[C@H]3O2)no1	-110
CN(C)S(=O)(=O)N1CCCC(c2ccncn2)C1 (stereo unspecified)	-15.3
COCCC1COC2(CCN(C(=O)C3CCCCC3)CC2)C1 (stereo unspecified)	7.4
Cc1cnn(CCNCc2nc(CNC(=O)c3ccccc3)no2)c1	-5.92
COCCCNc1c(C#N)c2c(c3nncn13)CN(C)CC2	5.86
O=C([C@H]1CC[C@@H]2[C@@H](CCN2C2CCCCC2)O1)N1CCOCC1	7.19
Nc1ncc(-c2ccc(Cl)cc2)c(C2CCCNC2)n1 (stereo unspecified)	-7.64
Cc1ccc(CN(C(=O)C(C)NC(N)=O)C2CC2)cc1C (stereo unspecified)	7.47

Compound	cytotoxicity at 10 µM [%]
CCC(C)NC(=O)c1nn(C)c(NC(=O)c2ccccc2OC)c1F (stereo unspecified)	-6.24
COc1cccc(CC(=O)N2CCCSCC2CN2CCCC2)c1 (stereo unspecified)	-1.42
O=C(NCCCn1cncn1)c1ccc(-c2ccco2)[nH]c1=O	2.87
Cn1ccnc1SCCNC(=O)c1c[nH]nc1C1CCCCC1	-4.68
Cn1c(CC2CCS(=O)(=O)C2)nnc1SCCOc1cccc(Cl)c1 (stereo unspecified)	14.4
O=C(O)CCCc1ccc2c(c1)CC(=O)N2	1.51
Cc1nc(CNCC2CNc3ccnn3C2)cs1 (stereo unspecified)	-8.71
CNC(=O)CCc1cc(C2CCNCC2)nc(C)n1	-6.41
CSCC(CCO)NC(=O)Nc1ccc(Br)cc1 (stereo unspecified)	-12.2
O=C(NCCS(=O)(=O)N1CCN(c2ncccn2)CC1)C1CCCC1	-3.91
Cc1c(C(=O)N2CCCSCC2)nnn1-c1ccccc1Cl	8.31
Cn1c(NCC(O)c2ccc(F)cc2)c(C#N)c(=O)n(C)c1=O (stereo unspecified)	-7.57
CNC1CCC2(CC1)CNC(=O)c1cc(C)ccc1O2 (stereo unspecified)	-9.28
CC[C@@]1(O)CCN(C(=O)CCSCc2ccc(F)cc2)C[C@H]1O	0.264
Cc1cccc(NC(=O)[C@@H]2CCCN2Cc2nnc(C(C)C)n2C)n1	5.81
CCn1cc(NC(=O)NCc2ccc(CN3CCOCC3)cc2)cn1	-6.63
CCOc1ncccc1NC(=O)c1cc2c(s1)CCC2	-15
Brc1cnc(NCCCOCC2CCOC2)nc1 (stereo unspecified)	-2.15
CCOCCCNC(=O)C1(C)CCC(=O)N1c1ccccc1F (stereo unspecified)	-4.42
Cc1cc(N[C@H](CO)c2ccccc2)n2nc(C)cc2n1	-1.58
CC(=O)N1C[C@@H]2C(=O)N(C)C3(CCN(C(=O)C(C)C)CC3)[C@@H]2C1	0.434
O=C(NC1CCNC1)C1(N2CCCCC2)Cc2ccccc2C1 (stereo unspecified)	-5.76
CC(C)NC(=O)c1nc2c(s1)CCCN2c1ccccc1	4.29

Compound	cytotoxicity at 10 µM [%]
O=C(CSc1ccccc1)N1CCC(N2CCCCC2=O)CC1	11.2
CCN(Cc1csc(CS(C)(=O)=O)n1)c1cccc(F)c1	7.25
CN1CCN2CCN(C(=O)c3cc4ncc(CCO)cn4n3)CC2C1 (stereo unspecified)	6.99
CCc1nc(N2CCC3(CCC(=O)N(CCCO)C3)CC2)no1	0.814
c1cc(-c2nnc([C@H]3CCNC3)o2)ccn1	4.82
Cn1ccc(C(=O)NCc2ccccc2CN2CCCC2)cc1=O	-17.1
CCOc1nnc(CN(CC)CC(=O)NC(C)(C)C)s1	-13.7
Cn1ncc(N2CCOC(CCNC(=O)N3CCCCC3)C2)cc1=O (stereo unspecified)	-1.25
Cc1cc(C(=O)Nc2ccc3c(ccn3CCN3CCOCC3)c2)on1	4.29
C[C@H]1CN(C(=O)c2ccc[nH]2)C[C@@]12CCN(c1ccsc1)C2=O	-77.4
CC(=O)N1CC2(CCNCC2)c2cc(C)ccc21	-73.2
CCc1ncc2c(n1)CN(CCCc1nc3ccccc3o1)CC2	-10.6
Cc1ccc(CN2C[C@@H]3CCCO[C@@H]3[C@H](N(C)Cc3ccco3)C2)o1	6.43
O=C(NCCc1nnc2n1CCC2)NC1(c2cccc(F)c2)CC1	3.07
NC(=O)C(NC(=O)Cc1cnn(-c2ccccc2)n1)c1ccccc1 (stereo unspecified)	-3.05
COc1ccc(CN(C)c2ccc(-c3nccn3C)nn2)cc1OC	-3.32
O=C1[C@H]2CN(S(=O)(=O)c3ccccc3)C[C@H]2CN1Cc1cccnc1	-0.0837
COC(=O)[C@H](CSC)Nc1nc(C2CCCC2)nc2c1cnn2C	-52.6
COc1ccc(CN2CCCC2)cc1Oc1ccc(NC(C)=O)cc1	-1.1
